Test results as given in ChEMBL document CHEMBL4680118, “Cerpegin-derived furo[3,4-c]pyridine-3,4(1H,5H)-diones enhance cellular response to interferons by de novo pyrimidine biosynthesis inhibition” (Eur J Med Chem, 2020).
The source made the active and inactive calls. No cut-off for these calls is given here.

Key:
Type in all cases: cell-based
[1] = molecular target: T1, Dihydroorotate dehydrogenase (quinone), mitochondrial (Homo sapiens, UniProt Q02127); experiment: Inhibition of DHODH in human HEK293 cells assessed as reduction in intracellular pyrimidine level measured after 24 hrs by HPLC coupled spectrophotometry
In short: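 HEK-293 cells plated at 1×10^6 per well, treated 24 h later with compound (80 µM final) or DMSO for 24 h. Pellets deproteinized with 6% perchloric acid, neutralized with Na2CO3, analysed by C18 HPLC at 45°C with ion-pair phosphate/MeOH gradient, detected at 254 nm against reference nucleoside calibration curves. Normalized to viable cell number and DMSO controls.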

[2] = molecular target: T1, Dihydroorotate dehydrogenase (quinone), mitochondrial; experiment: Inhibition of DHODH in human HEK293 cells transfected with ISRE-luciferase reporter gene assessed as increase in 125 IU/ml IFN-alpha stimulated PML mRNA expression at 80 uM measured after 16 hrs by RT-qPCR analysis relative to control
In short: (§1)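 ISRE-Luc HEK cells co-treated with increasing IFN-α concentrations and DMSO or compound (80 µM) for 16 h. Total RNA extracted from 2×10^5 cells with DNase step; qPCR 35 cycles. CT values normalized to RPL13A and unstimulated controls (2^-ΔΔCT), expressed as fold change versus DMSO alone. Three independent experiments; two-way ANOVA with Bonferroni.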

[3] = molecular target: T1, Dihydroorotate dehydrogenase (quinone), mitochondrial; experiment: Inhibition of DHODH in human HEK293 cells transfected with ISRE-luciferase reporter gene assessed as increase in 30 IU/ml IFN-alpha stimulated IFIT1 mRNA expression at 80 uM measured after 16 hrs by RT-qPCR analysis relative to control; in short: as §1
[4] = molecular target: T1, Dihydroorotate dehydrogenase (quinone), mitochondrial; experiment: Inhibition of DHODH in human HEK-293 cells transfected with ISRE-luciferase reporter gene assessed as increase in IFN-alpha mediated cellular response at 80 uM in presence of DHO measured after 24 hrs by luciferase reporter gene assay; settings: HEK293
In short: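 ISRE-Luc HEK-293 cells exposed to increasing IFN-α concentrations with DMSO or compound (80 µM), supplemented with uridine (125 µM) or with 3 mM orotate or DHO. Reporter luciferase read after 24 h, normalized to DMSO + IFN-α 250 IU/ml. Means ± SD of three independent experiments; two-way ANOVA.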

[5] = molecular target: T1, Dihydroorotate dehydrogenase (quinone), mitochondrial; experiment: Inhibition of DHODH in human HEK293 cells transfected with ISRE-luciferase reporter gene assessed as increase in 125 IU/ml IFN-alpha stimulated IFIT3 mRNA expression at 80 uM measured after 16 hrs by RT-qPCR analysis relative to control; in short: as §1
[6] = molecular target: T1, Dihydroorotate dehydrogenase (quinone), mitochondrial; experiment: Inhibition of DHODH in human HEK293 cells assessed as increase in 250 IU/ml IFN-alpha stimulated ISG15 mRNA expression at 80 uM measured after 16 hrs by RT-qPCR analysis relative to control; in short: as §1
[7] = molecular target: T1, Dihydroorotate dehydrogenase (quinone), mitochondrial; experiment: Inhibition of DHODH in human HEK293 cells transfected with ISRE-luciferase reporter gene assessed as increase in 125 IU/ml IFN-alpha stimulated PKR mRNA expression at 80 uM measured after 16 hrs by RT-qPCR analysis relative to control; in short: as §1
[8] = molecular target: T1, Dihydroorotate dehydrogenase (quinone), mitochondrial; experiment: Inhibition of DHODH in human HEK293 cells transfected with ISRE-luciferase reporter gene assessed as increase in 60 IU/ml IFN-alpha stimulated IFIT1 mRNA expression at 80 uM measured after 16 hrs by RT-qPCR analysis relative to control; in short: as §1
[9] = molecular target: T1, Dihydroorotate dehydrogenase (quinone), mitochondrial; experiment: Inhibition of DHODH in human HEK293 cells transfected with ISRE-luciferase reporter gene assessed as increase in 60 IU/ml IFN-alpha stimulated IFIT2 mRNA expression at 80 uM measured after 16 hrs by RT-qPCR analysis relative to control; in short: as §1
[10] = molecular target: T1, Dihydroorotate dehydrogenase (quinone), mitochondrial; experiment: Inhibition of DHODH in human HEK293 cells transfected with ISRE-luciferase reporter gene assessed as increase in 60 IU/ml IFN-alpha stimulated […] mRNA expression at 80 uM measured after 16 hrs by RT-qPCR analysis relative to control; in short: as §1
[11] = molecular target: T1, Dihydroorotate dehydrogenase (quinone), mitochondrial; experiment: Inhibition of DHODH in human HEK293 cells transfected with ISRE-luciferase reporter gene assessed as increase in 125 IU/ml IFN-alpha stimulated IFITM3 mRNA expression at 80 uM measured after 16 hrs by RT-qPCR analysis relative to control; in short: as §1
[12] = molecular target: T1, Dihydroorotate dehydrogenase (quinone), mitochondrial; experiment: Inhibition of DHODH in human HEK293 cells transfected with ISRE-luciferase reporter gene assessed as increase in 250 IU/ml IFN-alpha stimulated IFIT1 mRNA expression at 80 uM measured after 16 hrs by RT-qPCR analysis relative to control; in short: as §1
[13] = molecular target: T1, Dihydroorotate dehydrogenase (quinone), mitochondrial; experiment: Inhibition of DHODH in human HEK293 cells assessed as increase in 125 IU/ml IFN-alpha stimulated ISG15 mRNA expression at 80 uM measured after 16 hrs by RT-qPCR analysis relative to control; in short: as §1
[14] = molecular target: T1, Dihydroorotate dehydrogenase (quinone), mitochondrial; experiment: Inhibition of DHODH in human HEK293 cells transfected with ISRE-luciferase reporter gene assessed as increase in 30 IU/ml IFN-alpha stimulated IFITM3 mRNA expression at 80 uM measured after 16 hrs by RT-qPCR analysis relative to control; in short: as §1
[15] = molecular target: T1, Dihydroorotate dehydrogenase (quinone), mitochondrial; experiment: Inhibition of DHODH in […] treated with R848 stimulated cell supernatant assessed as increase in IFN-gamma-containing conditioned supernatant-stimulated cellular response at 80 uM measured after 24 hrs by luciferase reporter gene assay
In short: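 Donor PBMCs were activated for 24 h with R848 at 5 µg/ml, and the supernatants (containing IFN-γ) were collected. HEK-293 ISRE-Luc reporter cells, not PBMCs, were then stimulated with these supernatants diluted 1/8 to 1/64, in the presence of DMSO or compound at 80 μM. Luciferase was read at 24 h and normalized to cells given the 1/8 dilution. Three independent experiments; two-way ANOVA with Bonferroni.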

[16] = molecular target: T1, Dihydroorotate dehydrogenase (quinone), mitochondrial; experiment: Inhibition of DHODH in human HEK293 cells transfected with ISRE-luciferase reporter gene assessed as increase in 30 IU/ml IFN-alpha stimulated IFIT5 mRNA expression at 80 uM measured after 16 hrs by RT-qPCR analysis relative to control; in short: as §1
[17] = molecular target: T1, Dihydroorotate dehydrogenase (quinone), mitochondrial; experiment: Inhibition of DHODH in human HEK293 cells transfected with ISRE-luciferase reporter gene assessed as increase in 250 IU/ml IFN-alpha stimulated […] mRNA expression at 80 uM measured after 16 hrs by RT-qPCR analysis relative to control; in short: as §1
[18] = molecular target: T1, Dihydroorotate dehydrogenase (quinone), mitochondrial; experiment: Inhibition of DHODH in human HEK293 cells transfected with ISRE-luciferase reporter gene assessed as increase in 60 IU/ml IFN-alpha stimulated MX2 mRNA expression at 80 uM measured after 16 hrs by RT-qPCR analysis relative to control
In short: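 HEK-293 ISRE-Luc cells (DMEM, 10% FCS, 37°C, 5% CO2) were given increasing IFN-α doses together with DMSO or compound at 80 μM, then harvested at 16 h. RNA was extracted from 2×10^5 cells with DNase treatment. Transcripts were run by qPCR for 35 cycles and normalized to RPL13A and to unstimulated controls by 2^-ΔΔCT. Values are fold change versus DMSO; three independent experiments; two-way ANOVA with Bonferroni.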

T1 sequence (Q02127 whole entry): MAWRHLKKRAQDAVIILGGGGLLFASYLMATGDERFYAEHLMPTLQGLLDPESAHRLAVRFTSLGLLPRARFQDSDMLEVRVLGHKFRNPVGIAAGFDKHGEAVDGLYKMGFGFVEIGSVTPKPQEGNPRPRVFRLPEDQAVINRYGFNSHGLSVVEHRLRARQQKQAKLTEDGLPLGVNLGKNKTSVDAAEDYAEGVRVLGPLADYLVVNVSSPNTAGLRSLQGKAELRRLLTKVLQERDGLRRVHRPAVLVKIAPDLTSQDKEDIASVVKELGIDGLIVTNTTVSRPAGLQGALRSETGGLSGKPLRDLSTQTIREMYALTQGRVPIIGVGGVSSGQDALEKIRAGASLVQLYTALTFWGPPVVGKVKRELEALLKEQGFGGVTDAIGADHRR

## O=C1OC2(CCCCC2)c2ccn(C3CC3)c(=O)c21
[1]
  inhibition: Active
[2]
  fold change (FC): 5
[3]
  fold change (FC): 51
[4]
  Activity: Active
[5]
  fold change (FC): 99
[6]
  fold change (FC): 226
[7]
  fold change (FC): 3
[8]
  fold change (FC): 85
[9]
  fold change (FC): 61
[10]
  fold change (FC): 83
[11]
  fold change (FC): 14
[12]
  fold change (FC): 145
[13]
  fold change (FC): 200
[14]
  fold change (FC): 6
[15]
  Activity: Active
[16]
  fold change (FC): 3
[17]
  fold change (FC): 143
[18]
  fold change (FC): 13
